In publication PMC4652583 (Organic letters, 2012):
Ends that are not written are not given here.

Columns and labels:
myeloma and lymphoma = details: in clinical trials for myeloma and lymphoma; ref [9]; cited from earlier work
Nedd8 E1 = details: ref [8]; cited from earlier work
Ube1 [1] = biological target: T1, Ube1 (Homo sapiens, UniProt P22314); test: Competitive inhibition of UB transfer to Ube1; type: biochemical
T1 sequence (P22314 1-1058): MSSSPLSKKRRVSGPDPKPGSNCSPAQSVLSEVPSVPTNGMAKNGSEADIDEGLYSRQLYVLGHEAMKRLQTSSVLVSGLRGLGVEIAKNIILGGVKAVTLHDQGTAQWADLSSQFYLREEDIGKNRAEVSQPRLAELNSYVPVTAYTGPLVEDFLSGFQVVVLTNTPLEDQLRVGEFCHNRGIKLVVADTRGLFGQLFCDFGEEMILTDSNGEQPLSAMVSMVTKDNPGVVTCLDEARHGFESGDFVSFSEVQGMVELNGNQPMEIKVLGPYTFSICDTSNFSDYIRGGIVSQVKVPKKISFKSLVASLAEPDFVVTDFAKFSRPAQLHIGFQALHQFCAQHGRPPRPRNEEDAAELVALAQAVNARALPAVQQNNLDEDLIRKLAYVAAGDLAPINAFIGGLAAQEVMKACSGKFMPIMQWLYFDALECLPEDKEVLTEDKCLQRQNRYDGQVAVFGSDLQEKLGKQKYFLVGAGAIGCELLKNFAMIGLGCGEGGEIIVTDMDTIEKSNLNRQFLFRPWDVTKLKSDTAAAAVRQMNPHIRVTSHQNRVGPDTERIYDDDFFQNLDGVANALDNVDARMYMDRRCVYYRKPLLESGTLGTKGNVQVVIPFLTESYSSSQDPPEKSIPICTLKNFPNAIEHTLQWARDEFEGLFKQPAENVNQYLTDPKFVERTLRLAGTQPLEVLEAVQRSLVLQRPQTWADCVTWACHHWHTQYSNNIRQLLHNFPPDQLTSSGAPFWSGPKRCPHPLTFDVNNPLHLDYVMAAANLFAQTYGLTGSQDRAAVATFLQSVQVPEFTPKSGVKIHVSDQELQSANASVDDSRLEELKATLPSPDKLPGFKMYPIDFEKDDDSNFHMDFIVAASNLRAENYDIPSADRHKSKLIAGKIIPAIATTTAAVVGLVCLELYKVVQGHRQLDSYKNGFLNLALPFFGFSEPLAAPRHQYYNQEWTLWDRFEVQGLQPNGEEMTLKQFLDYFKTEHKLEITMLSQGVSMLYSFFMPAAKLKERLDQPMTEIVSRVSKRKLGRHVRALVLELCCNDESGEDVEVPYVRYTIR
Procedure, shortened: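 Increasing concentrations of test peptide were incubated with 1 µM UB and reacted with Ube1 (E1). UB~E1 thioester conjugate formed in each reaction was measured by Western blot.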

Ube1 [2] = biological target: T1, Ube1; test: ATP-PPi exchange kinetics catalyzed by Ube1; type: biochemical
[3] = substrate: CC(C)[C@H](N)C(=O)N[C@@H](Cc1c[nH]c2ccccc12)C(=O)N[C@@H](CCCNC(=N)N)C(=O)N[C@@H](Cc1ccccc1)C(=O)N[C@@H](Cc1c[nH]cn1)C(=O)NCC(=O)NCC(=O)O; test: ATP-PPi exchange kinetics catalyzed by Ube1; type: biochemical, human; details: other: ATP-PPi exchange catalyzed by Ube1
[4] = substrate: CC(C)[C@H](N)C(=O)N[C@@H](CCC(N)=O)C(=O)N[C@@H](CCCNC(=N)N)C(=O)N[C@@H](Cc1ccc(O)cc1)C(=O)N[C@@H](Cc1c[nH]c2ccccc12)C(=O)NCC(=O)NCC(=O)O; test: ATP-PPi exchange kinetics catalyzed by Ube1; type: biochemical, human; details: other: ATP-PPi exchange catalyzed by Ube1

In the case of NS(=O)(=O)OC[C@@H]1C[C@@H](n2ccc3c(N[C@H]4CCc5ccccc54)ncnc32)C[C@@H]1O [MLN4924], the anticancer activities (myeloma and lymphoma) is given as “promising anticancer activities” and the “inhibition of Nedd8 E1” value (Nedd8 E1) is given as “potent inhibitor of the Nedd8 E1”.

In the case of VLRLRGG [P1], the “inhibition of UB loading on E1” value (Ube1 [1]; at a concentration as high as 1 mM, 1 µM UB, Western blot) is reported as “cannot significantly inhibit UB loading on E1”, the kcat/K1/2 (Ube1 [2]; ATP-PPi exchange catalyzed by Ube1) is reported as 7.7e-05 µM⁻¹ min⁻¹ and the “saturation of Ube1” value (Ube1 [2]; at a concentration as high as 500 µM in the ATP-PPi exchange reaction) is reported as “could not saturate Ube1”.

Molecule VQRYWGG [P3] has an IC50 (Ube1 [1]) of 172 µM.

VWRFHGG [P2] gave an IC50 (Ube1 [1]) of 266 µM.

In the case of VYRFYGG [P4], the IC50 (Ube1 [1]) is reported as 220 µM.

B1: Ube1 (Homo sapiens) (protein)
chain: MSSSPLSKKRRVSGPDPKPGSNCSPAQSVLSEVPSVPTNGMAKNGSEADIDEGLYSRQLYVLGHEAMKRLQTSSVLVSGLRGLGVEIAKNIILGGVKAVTLHDQGTAQWADLSSQFYLREEDIGKNRAEVSQPRLAELNSYVPVTAYTGPLVEDFLSGFQVVVLTNTPLEDQLRVGEFCHNRGIKLVVADTRGLFGQLFCDFGEEMILTDSNGEQPLSAMVSMVTKDNPGVVTCLDEARHGFESGDFVSFSEVQGMVELNGNQPMEIKVLGPYTFSICDTSNFSDYIRGGIVSQVKVPKKISFKSLVASLAEPDFVVTDFAKFSRPAQLHIGFQALHQFCAQHGRPPRPRNEEDAAELVALAQAVNARALPAVQQNNLDEDLIRKLAYVAAGDLAPINAFIGGLAAQEVMKACSGKFMPIMQWLYFDALECLPEDKEVLTEDKCLQRQNRYDGQVAVFGSDLQEKLGKQKYFLVGAGAIGCELLKNFAMIGLGCGEGGEIIVTDMDTIEKSNLNRQFLFRPWDVTKLKSDTAAAAVRQMNPHIRVTSHQNRVGPDTERIYDDDFFQNLDGVANALDNVDARMYMDRRCVYYRKPLLESGTLGTKGNVQVVIPFLTESYSSSQDPPEKSIPICTLKNFPNAIEHTLQWARDEFEGLFKQPAENVNQYLTDPKFVERTLRLAGTQPLEVLEAVQRSLVLQRPQTWADCVTWACHHWHTQYSNNIRQLLHNFPPDQLTSSGAPFWSGPKRCPHPLTFDVNNPLHLDYVMAAANLFAQTYGLTGSQDRAAVATFLQSVQVPEFTPKSGVKIHVSDQELQSANASVDDSRLEELKATLPSPDKLPGFKMYPIDFEKDDDSNFHMDFIVAASNLRAENYDIPSADRHKSKLIAGKIIPAIATTTAAVVGLVCLELYKVVQGHRQLDSYKNGFLNLALPFFGFSEPLAAPRHQYYNQEWTLWDRFEVQGLQPNGEEMTLKQFLDYFKTEHKLEITMLSQGVSMLYSFFMPAAKLKERLDQPMTEIVSRVSKRKLGRHVRALVLELCCNDESGEDVEVPYVRYTIR
With B1 the kcat [3] was 0.0583 ± 0.01 s⁻¹, the kcat/Km [3] was 167 M⁻¹ s⁻¹ and the kcat [4] was 0.162 ± 0.0233 s⁻¹. It also gave a kcat/Km [4] of 383 M⁻¹ s⁻¹.
